High-throughput results deposited in PubChem by The Scripps Research Institute Molecular Screening Center.
CHRM5 antagonist – blocks acetylcholine activation of human M5 receptor. 360,000 tested, 0.59% active. CHO-hM5 cells, Fluo-8 calcium fluorescence, ACh EC80. AID 624040. P08912. inhibition, % at 3 µM;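 active = inhibition above a per-plate cutoff, the mean of that plate's test compounds plus 3 SD, cut at about 27% in these data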
CHRM4 agonist – agonists of human muscarinic M4 receptor (CHRM4) | P08173 | CHO-K1 hM4/Gqi5, Fluo-8 calcium fluorescence; vehicle 0%, full acetylcholine response 100% | 360,000 tested, 0.14% active | activation, % at 3 µM;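 active = activation above the run mean over all test wells plus 3 SD, cut at about 32% in these data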;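 also: peak over basal fluorescence ratio per well then scaled between controls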
Target sequence (P08173 whole entry, looked up): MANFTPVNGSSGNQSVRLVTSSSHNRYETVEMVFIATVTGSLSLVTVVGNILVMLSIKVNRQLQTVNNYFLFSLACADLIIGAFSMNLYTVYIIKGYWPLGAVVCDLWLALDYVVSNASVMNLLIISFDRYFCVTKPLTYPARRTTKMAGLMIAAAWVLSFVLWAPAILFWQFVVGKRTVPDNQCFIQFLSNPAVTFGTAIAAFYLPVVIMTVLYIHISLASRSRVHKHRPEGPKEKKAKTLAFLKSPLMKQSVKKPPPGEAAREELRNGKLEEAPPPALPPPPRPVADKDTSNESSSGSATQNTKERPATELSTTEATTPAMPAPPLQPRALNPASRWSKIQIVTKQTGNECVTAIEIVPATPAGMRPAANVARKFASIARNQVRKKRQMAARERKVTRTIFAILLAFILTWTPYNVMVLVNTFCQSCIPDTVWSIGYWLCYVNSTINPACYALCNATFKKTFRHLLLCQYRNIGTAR
CHRM4 antagonist – blocks acetylcholine activation of human M4 receptor; P08173; CHO-hM4 cells, ACh EC80, Fluo-8 calcium fluorescence; inhibition, % at 3 µM; 360,000 tested, 0.73% active;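 active = inhibition above its plate's cutoff, the mean inhibition of sample wells plus 3 SD, cut at about 27% in these data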
M5 ag – CHRM5 agonism in calcium assay | CHO-K1 hM5 cells, Fluo-8 calcium fluorescence; 0% DMSO wells, 100% maximal acetylcholine response | 360,000 tested, 0.19% active | activation, % at 3 µM;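 active = activation above the run's mean over test compounds plus 3 SD, cut at about 23% in these data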;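 also: signal is peak over basal fluorescence ratio across the kinetic read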
CHRM5 PAM – CHRM5 positive allosteric modulation; activation, % at 3 µM; P08912; CHO-K1 hM5, Fluo-8 calcium, ACh EC20 PAM; 0% = ACh EC20, 100% = ACh EC100; 360,000 tested, 0.3% active;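 active = activation above the run cutoff, the mean activation of all test compounds plus 3 SD, cut at about 18% in these data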
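system = human M5 receptor in CHO-K1 cells | reagent = EC20 acetylcholine as agonist stimulus | compound dosing = single-point, 3 µM nominal | incubation = Fluo-8 loading 80 min at 37 °C plus 30 min room temperature | detection = Fluo-8 calcium dye fluorescence, kinetic read | benchmarks = low control EC20 acetylcholine (0%), high control EC100 acetylcholine (100%)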
CHRM4 PAM – CHRM4 positive allosteric modulation; CHO-K1 hM4/Gqi5, Fluo-8 calcium fluorescence, ACh EC20; 0% = ACh EC20, 100% = maximal ACh; 360,000 tested, 0.4% active; activation, % at 3 µM; AID 624126;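 active = activation above its plate's cutoff, the mean activation of sample wells plus 3 SD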
Large screens that a line does not name were inactive. In the library only some 1.8% were active in any assay of this set; here they are far more common.

O=C1CCc2cc(Br)ccc2O1	none
Cc1cc(C)n(-c2ccc(NC(=O)C3CCN(Cc4ccccn4)CC3)cc2)n1	CHRM4 PAM 21.9
COc1ccc(C(C)(O)c2nc(-c3ccc(OC)c(OC)c3)cs2)cc1 (stereo unspecified)	CHRM4 PAM 25
Cc1cccc(NC(=O)COC(=O)c2nn(C)c(=O)c3ccccc23)c1C	none
COCCNc1ncnc2c1ncn2[C@H]1CN(Cc2ccc(-c3ccccc3)cc2)C[C@@H](CO)O1	none
CCN(CC)CCNC(C(=O)Nc1cccc(C(C)=O)c1)c1ccccc1 (stereo unspecified)	CHRM4 antagonist 54
COc1ccccc1C(=O)COC(=O)c1ccccc1O	CHRM5 antagonist 33.2
CCC1CCCCN1CCCNC(=O)C1CCCN(c2nn3c(=O)cc(C)nc3s2)C1 (stereo unspecified)	none
O=C(CNc1cccc([N+](=O)[O-])c1)N1CCN(S(=O)(=O)c2ccc(Cl)cc2)CC1	none
Cc1c2cnn(CC(=O)NCCCN3CCCCC3)c(=O)c2c(C)n1Cc1ccccc1	none
Cc1cccc(OCCN2C(=O)C(=O)c3cc(C)ccc32)c1	none
O=C(COC(=O)C(CO)NS(=O)(=O)c1ccc(Br)cc1)Nc1ccc2c(c1)OCCO2 (stereo unspecified)	none
CCc1ccc(OCC(=O)Nc2ccc(-c3cc4ccccc4oc3=O)c(OC)c2)cc1	CHRM5 antagonist 31
O=[N+]([O-])c1ccc(S(=O)(=O)CC2CSc3nc4ccccc4n32)cc1 (stereo unspecified)	CHRM4 PAM 33.5
COc1cc(C(=O)NC2CC(C)(C)Cc3c2cnn3-c2ccccc2)cc(OC)c1OC (stereo unspecified)	none
O=C(NCc1ccccc1Cl)c1ccc2nc([C@@H]3O[C@H](CO)[C@@H](O)[C@H]3O)[nH]c2c1	none
C[N+]1(C)CCC(OC(=O)C(O)(c2ccccc2)C2CCCC2)C1 (stereo unspecified)	CHRM5 antagonist 98, CHRM4 antagonist 99
O=C(c1cccc(S(=O)(=O)N2CCOCC2)c1)N1CCN(C/C=C/c2ccccc2)CC1	CHRM5 antagonist 39
COc1ccccc1N1CCN(C2CCCN(C(=O)c3oc(C)cc3C)C2)CC1 (stereo unspecified)	CHRM5 antagonist 57.2
COC(=O)CCCN1C(=O)NC(c2ccc(-c3ccccc3)cc2)C(C(=O)OCc2ccccc2)=C1C (stereo unspecified)	none
CC(C)(C)OC(=O)C[C@@H]1C/C=C\C[C@@H](CC(=O)N[C@@H](CO)Cc2ccccc2)C(=O)N2CCC[C@@H]2COC1=O	none
O=C(CSc1nccn1-c1ncc(C(F)(F)F)cc1Cl)c1ccc(Br)cc1	CHRM5 PAM 21.8
CC(C)NC(=O)/C(=C/c1cn(-c2ccccc2)nc1-c1cccc([N+](=O)[O-])c1)NC(=O)c1ccccc1	CHRM4 antagonist 32
CCN(C(=O)c1ccc(NC(C)=O)cc1)c1ccccc1	CHRM4 PAM 19
CSc1ccccc1C(=O)C1CCCN(Cc2cnn(-c3ccccc3)c2)C1 (stereo unspecified)	none
O=C(COC(=O)CSc1ccc(Cl)cc1)NCCc1ccccc1	CHRM4 PAM 24
COc1cc2cc(C(c3nnnn3C3CCCC3)N(C)C3CCCCC3)c(=O)[nH]c2cc1OC (stereo unspecified)	none
CSc1nsc(SC)c1C(=O)NC(=O)Nc1cccnc1	CHRM5 PAM 22
Cc1ccn2c(Cc3ccccc3)c(-c3ccc(F)cc3)nc2c1	none
CCCCN1C2=C(C(=O)CC(C)(C)C2)C(c2ccccc2)C2=C1c1ccccc1C2=O (stereo unspecified)	none
CCc1ccc(NC(=O)CS(=O)CC(=O)Nc2ccc(F)cc2F)cc1 (stereo unspecified)	CHRM4 PAM 31
CC(=O)Nc1ccc(NC(=O)c2cc[n+]([O-])cc2)cc1	CHRM5 antagonist 29
COc1cccc(S(=O)(=O)Nc2cccc(C(=O)N3CCOCC3)c2)c1	CHRM4 antagonist 36.2
O=C(CC1NCCNC1=O)Nc1ccccc1 (stereo unspecified)	none
O=c1cc(-c2ccc(O)cc2)oc2ccccc12	none
C(=Cc1c[nH]c2ccccc12)c1nccc2ccccc12	none
Cc1ccc(S(=O)(=O)NCCC(=O)NNC(=O)c2ccccc2Cl)cc1C	none
NC(=O)C[N+]1(CC#CC(O)(c2ccccc2)c2ccccc2)CCCC1	CHRM5 antagonist 34, CHRM4 antagonist 33
CCC1CCCCN1C(=O)C(=O)c1cn(CC(=O)N(CC)CC)c2ccccc12 (stereo unspecified)	none
CCNc1ncnc2c1cnn2C1CCCO1 (stereo unspecified)	none
C[C@H](CO)N1C[C@H](C)[C@H](CN(C)Cc2ccccc2)Oc2ncc(Br)cc2C1=O	none
CCN(C(=O)c1ccc(C(C)(C)C)cc1)c1nnc(Cn2nnc3ccccc32)s1	CHRM5 antagonist 33, CHRM4 antagonist 29
CCCCCCCNC(=O)CN1C(=O)CSc2ccc(S(=O)(=O)N3CCOCC3)cc21	CHRM5 antagonist 30
CC[C@]12c3[nH]c4cc(CCC(=O)N(C)C)ccc4c3CCN1C(=O)[C@@H](CC(=O)NCc1cccc(C(F)(F)F)c1)C[C@@H]2C(=O)N1CCN(C(=O)c2ccco2)CC1	none
O=C(NN1C(=O)/C(=C/c2ccc(O)c(O)c2)SC1=S)c1ccccc1	M5 ag 40.4
CCc1nnc(SCC(=O)NC2CC2)n1CC	none
O=S(=O)(c1ccc(Cl)cc1)N1CCCC1c1nc2ccccc2s1 (stereo unspecified)	none
O=C(Nc1ccccc1)C(=O)Nc1ccc2c(c1)N(C(=O)C1CC1)CCC2	CHRM4 PAM 17.4
CCn1c(SCC(=O)Nc2nccs2)nnc1C1CC1	CHRM4 PAM 25
CCN(CC)CCNC(=O)c1ccc(NC(=O)c2c(C)nn(-c3ccc(F)cc3)c2Cl)cc1	CHRM5 antagonist 49, CHRM4 antagonist 41
COc1cccc2sc(Nc3nc(-c4ccccn4)cs3)nc12	CHRM5 antagonist 30, CHRM4 antagonist 37
FC(F)Sc1ccc(NC(=S)NC2CCCC2)cc1	none
CCC1Nc2ncnc(N3CCOCC3)c2N(Cc2ccc(Cl)cc2)C1=O (stereo unspecified)	CHRM4 PAM 24
COc1ccc(C(=O)n2cnc3ccccc32)cc1	CHRM4 PAM 14
CCc1nnc(NC(=O)CN2CCCC(C)C2)s1 (stereo unspecified)	none
O=C1Nc2ccc(Cl)cc2C(C#CC2CC2)(C(F)(F)F)O1 (stereo unspecified)	CHRM4 antagonist 32
Cc1ccsc1C(=O)NCCc1nnc2ccccn12	none
Oc1ccc(-c2n[nH]c(C(F)(F)F)c2-c2ccccc2)c(O)c1	CHRM5 antagonist 64, CHRM4 antagonist 47
COc1ccccc1N1CCN(C(=O)c2oc3c(c2C)C(=O)CC(C)(C)C3)CC1	CHRM5 antagonist 29
CCN(CC)CCNC(=O)c1ccc(NC(=O)c2cccc(S(=O)(=O)Nc3ccc(C)cc3)c2)cc1	CHRM5 antagonist 52.0, CHRM4 antagonist 43.5
COc1ccc([C@H]2CC(=O)C=C(c3ccc(C(F)(F)F)c(C(F)(F)F)c3)C2)cc1OC	CHRM5 PAM 20
